Source: ChEMBL document CHEMBL3758073, “Synthesis and Biochemical Evaluation of 3-Phenoxy-1,4-diarylazetidin-2-ones as Tubulin-Targeting Antitumor Agents” (J Med Chem, 2016)
Active and inactive are the calls of the source. The calls are words filed in the database; no cut-off is given here.

Key:
[1] = Half life of the compound in pH 9 after 3 to 24 hrs by HPLC; type: physicochemical
Outline: (§1)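 10 mg compound was dissolved in 10 ml mobile phase as stock. 200 µL stock was diluted into 9.8 mL phosphate buffer (pH 4, 7.4 or 9, British Pharmacopeia 2010) and injected immediately. Samples were analysed at t=0, then every 3 h to 24 h, by reverse-phase C8 HPLC: acetonitrile:water 50:50, 1 ml/min, 254 nm detection. Half-life was derived from these runs.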

MCF7 [2] = test: Antiproliferative activity against human MCF7 cells assessed as cell viability pre-incubated for 24 hrs with CO2 followed by compound addition after 72 hrs by MTT assay; type: functional, cell-based
Outline: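 MCF-7 grown in Eagle's MEM with 10% FBS, 2 mM L-glutamine, penicillin/streptomycin and 1% non-essential amino acids. Cells seeded at 2.5 x 10⁴ cells/mL, 24 h at 37 °C, then dosed from ethanol stocks over 1 nM–100 µM (vehicle 1% v/v ethanol) for 72 h. MTT at 1 mg/mL final, 2 h in the dark, DMSO solubilisation. Viability set against untreated controls; IC50 is the mean of three experiments in triplicate.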

[3] = Half life of the compound in pH 4 after 3 to 24 hrs by HPLC; type: physicochemical; outline: as §1
MCF7 [4] = test: Induction of apoptosis in human MCF7 cells assessed as accumulation at sub-G0/G1 level at 100 nM after 72 hrs by propidium iodide staining based flow cytometric analysis (reference value: 4%); type: functional
MCF7 [5] = test: Cytotoxicity against human MCF7 cells assessed as induction of cell death at 10 uM after 72 hrs by LDH assay; type: cell-based; settings: mcf7, 72 h
Outline: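 Cell death in MCF-7 measured by LDH release. Seeding and dosing as for the MTT assay; after 72 h, lysis solution added to blank wells for 1 h to give 100% death. Supernatant mixed with substrate (INT to formazan) for 30 min at rt in the dark, then stopped and read at 490 nm. Percentage cell death reported at 10 μM; assays in triplicate.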

[6] = Half life of the compound in pH 7.4 after 3 to 24 hrs by HPLC; type: physicochemical; outline: as §1
Tubulin (Sus scrofa) = Tubulin (Sus scrofa) (UniProt P02554+P02550); test: Inhibition of porcine tubulin polymerization assessed as inhibition of tubulin assembly Vmax rate at 10 uM by spectrophotometric analysis; type: protein assay
Outline: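 Tubulin polymerisation kit (>97% pure porcine tubulin, OD-based). Tubulin plus GTP at 37 °C with test agent at 10 μM final; 1% v/v ethanol as vehicle. A340 read every 30 s for 60 min at 37 °C. Fold change in Vmax calculated relative to vehicle; mean of three separate experiments.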

[7] = Antiproliferative activity against human NCI60 cells by SRB assay; type: functional
Outline: (§2)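 NCI panel of 56 cell lines (MCF-7 included), run after an initial single-dose 10 μM screen. Five-dose testing used a sulphorhodamine B protein-staining read-out. GI50 (50% growth inhibition) and LC50 (50% lethal concentration) were derived for each line, and a mean GI50 was taken across the panel.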

MCF7 [8] = test: Antiproliferative activity against human MCF7 cells by SRB assay; type: functional; outline: as §2
Tubulin (Homo sapiens) = Tubulin (Homo sapiens) (UniProt P68371+Q9H4B7+P0DPH7+P68366+Q13509+Q71U36+P04350+Q3ZCM7+P07437+P68363+Q9BQE3+Q6PEY2+Q13885+Q9BVA1+Q9BUF5); test: Inhibition of tubulin polymerization in human MCF7 cells assessed as induction of microtubules bundles formation at 1 uM incubated for 16 hrs by FITC-DAPI staining based confocal microscopic analysis; type: cell-based
MCF7 [9] = test: Binding affinity to beta-Tubulin in human MCF7 cells assessed as inhibition of protein-EBI adduct formation at Cys239 and Cys354 at 10 uM pre-incubated for 2 hrs followed by EBI addition after 1.5 hrs by Western blot analysis; type: cell-based
Outline: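 MCF-7 seeded at 5×10^4 cells/well and incubated overnight. Treated 2 h with test agent at 10 μM or with vehicle (0.1% v/v ethanol), then with N,N'-ethylene-bis(iodoacetamide) for a further 1.5 h. Cells washed in ice-cold PBS and lysed in Laemmli buffer. SDS-PAGE, PVDF transfer and β-tubulin immunoblot to detect the faster-migrating β-tubulin–EBI adduct. Three independent experiments.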

[10] = Antitumor activity against human UACC62 cells xenografted in athymic nude mouse assessed as reduction in tumor cell growth at 37.5 mg/kg, ip by hollow fiber assay; type: functional; settings: UACC-62, ip, read-out: TGI
MCF7 [11] = test: Induction of apoptosis in human MCF7 cells assessed as accumulation at sub-G0/G1 level at 50 nM after 72 hrs by propidium iodide staining based flow cytometric analysis (reference value: 4%); type: functional
MCF7 [12] = test: Induction of cell cycle arrest in human MCF7 cells assessed as accumulation at G2/M phase at 50 nM after 48 hrs by propidium iodide staining based flow cytometric analysis (reference value: 25%); type: functional
MCF7 [13] = test: Induction of cell cycle arrest in human MCF7 cells assessed as accumulation at G2/M phase at 50 nM after 24 hrs by propidium iodide staining based flow cytometric analysis (reference value: 25%); type: functional
[14] = Toxicity in ip dosed athymic nude mouse; type: organism-based; settings: in vivo
MCF7 [15] = test: Inhibition of tubulin polymerization in human MCF7 cells assessed as loss of microtubules formation at 100 nM incubated for 16 hrs by FITC-DAPI staining based confocal microscopic analysis; type: functional, cell-based
Outline: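 MCF-7 seeded at 1×10^5 cells/ml on chamber glass slides and treated 16 h with paclitaxel (1 μM), test agent (100 nM) or vehicle (1% v/v ethanol). Fixed 20 min in 4% paraformaldehyde, permeabilised in 0.5% Triton X-100, blocked in 5% BSA. Stained with anti-α-tubulin–FITC (DM1A, 1:100, 2 h rt) and Alexa Fluor 488, DAPI counterstain. Imaged by confocal microscopy; three independent occasions.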

[16] = Antiproliferative activity against human MDA-MB-321 cells assessed as cell viability after 72 hrs by MTT assay; type: functional, cell-based
Outline: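 MDA-MB-231 cells kept in DMEM with 10% FBS, 2 mM L-glutamine and penicillin/streptomycin. Seeded at 2.5 x 10⁴ cells/mL, 24 h at 37 °C, then exposed for 72 h to 1 nM–100 µM from ethanol stocks (1% v/v ethanol vehicle). MTT added at 1 mg/mL final for 2 h in the dark, DMSO solubilisation, absorbance read, viability relative to untreated controls.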

Chain of Tubulin (Sus scrofa) (P02550 whole entry, looked up): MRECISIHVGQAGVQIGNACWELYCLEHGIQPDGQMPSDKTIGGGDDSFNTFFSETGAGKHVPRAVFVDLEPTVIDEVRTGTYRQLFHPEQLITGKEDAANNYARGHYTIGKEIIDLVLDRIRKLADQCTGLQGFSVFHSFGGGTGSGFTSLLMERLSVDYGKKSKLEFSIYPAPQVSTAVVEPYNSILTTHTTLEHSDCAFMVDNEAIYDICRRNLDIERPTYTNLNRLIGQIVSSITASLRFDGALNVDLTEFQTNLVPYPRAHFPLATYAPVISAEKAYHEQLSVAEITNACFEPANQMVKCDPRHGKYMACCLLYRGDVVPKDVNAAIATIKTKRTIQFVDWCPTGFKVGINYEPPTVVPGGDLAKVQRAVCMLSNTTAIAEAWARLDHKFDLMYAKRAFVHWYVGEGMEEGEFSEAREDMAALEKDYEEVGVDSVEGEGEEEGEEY
Chain of Tubulin (Sus scrofa) (P02554 whole entry, looked up): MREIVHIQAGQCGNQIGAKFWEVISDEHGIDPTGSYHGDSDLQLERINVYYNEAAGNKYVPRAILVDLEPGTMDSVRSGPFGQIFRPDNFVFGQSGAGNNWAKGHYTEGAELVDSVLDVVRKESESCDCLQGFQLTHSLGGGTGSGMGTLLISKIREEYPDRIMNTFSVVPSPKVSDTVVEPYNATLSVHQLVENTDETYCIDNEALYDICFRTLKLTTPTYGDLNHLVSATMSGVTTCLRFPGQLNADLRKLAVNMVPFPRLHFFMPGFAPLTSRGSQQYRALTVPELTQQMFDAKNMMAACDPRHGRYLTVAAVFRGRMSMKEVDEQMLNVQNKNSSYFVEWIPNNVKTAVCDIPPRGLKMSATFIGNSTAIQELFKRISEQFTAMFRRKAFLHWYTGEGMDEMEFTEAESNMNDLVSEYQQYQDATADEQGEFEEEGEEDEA

In the case of `COc1ccc([C@@H]2[C@@H](Oc3ccccc3)C(=O)N2c2cc(OC)c(OC)c(OC)c2)cc1O` (relative stereo), the half-life [1] is reported as 660 min, the IC50 (MCF7 [2]) is reported as 38 nM and the half-life [3] is reported as 720 min. The Activity (MCF7 [4]) was 34%, the Activity (MCF7 [5]) was 29% and the half-life [6] was 480 min. For the same molecule, the fold change (FC) (Tubulin (Sus scrofa)) was 3.2.
With `COc1ccc([C@@H]2[C@H](Oc3ccccc3)C(=O)N2c2cc(OC)c(OC)c(OC)c2)cc1O` (relative stereo) the IC50 (MCF7 [2]) was 383 nM, the GI50 [7] was 1450 nM and the Activity (MCF7 [5]) was 2.8%. For the same molecule, the GI50 (MCF7 [8]) was 360 nM and the fold change (FC) (Tubulin (Sus scrofa)) was 1.1.
For `CC(=O)O[C@H]1C(=O)[C@@]2(C)[C@H]([C@H](OC(=O)c3ccccc3)[C@]3(O)C[C@H](OC(=O)[C@H](O)[C@@H](NC(=O)c4ccccc4)c4ccccc4)C(C)=C1C3(C)C)[C@]1(OC(C)=O)CO[C@@H]1C[C@@H]2O`, the inhibition (Tubulin (Homo sapiens)) was “Active”.
With `COc1ccc([C@@H]2[C@@H](Oc3ccccc3)C(=O)N2c2cc(OC)c(OC)c(OC)c2)cc1N` (relative stereo) the half-life [1] was 1080 min, the Activity (MCF7 [9]) was “Active” and the IC50 (MCF7 [2]) was 13 nM. The GI50 [7] was 22.4 nM, the inhibition in vivo at 37.5 mg/kg [10] was 50% and the Activity (MCF7 [11]) was 35%. For the same molecule, the half-life [3] was 1080 min, the Activity (MCF7 [5]) was 10.2% and the GI50 (MCF7 [8]) was under 10 nM. The half-life [6] was over 1440 min, the Activity (MCF7 [12]) was 73% and the Activity (MCF7 [13]) was 57%. For the same molecule, the MTD [14] was 100 mg/kg, the fold change (FC) (Tubulin (Sus scrofa)) was 1.8 and the inhibition (MCF7 [15]) was “Active”. It also gave an IC50 [16] of 15 nM.
For `COc1ccc(/C=C\c2cc(OC)c(OC)c(OC)c2)cc1O` [COMBRETASTATIN A4], the Activity (MCF7 [9]) was “Active”, the IC50 (MCF7 [2]) was 3.9 nM and the Activity (MCF7 [5]) was 5.5%. The fold change (FC) (Tubulin (Sus scrofa)) was 6 and the inhibition (MCF7 [15]) was “Active”.
